Reference: ChEMBL document CHEMBL4004809, “Dibenzofurans and Pseudodepsidones from the Lichen Stereocaulon paschale Collected in Northern Quebec” (2017)
In brackets after ≈: the same amount, converted by molar mass. Activity calls are given as the source filed them. No cut-off for these calls is given here.

Assays:
Assay type in all cases: functional
Porphyromonas gingivalis [1] = assay: Antibacterial activity against Porphyromonas gingivalis ATCC 33277 after 24 hrs; settings: ATCC 33277, 24 h
Method in brief: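 P. gingivalis grown anaerobically (N2-H2-CO2 80:10:10) at 37 °C in Todd-Hewitt broth with 0.001% hemin and 0.0001% vitamin K. Overnight culture diluted to OD660 0.2 and added 1:1 to serial dilutions of compound (80 to 5 μM). Vehicle-only and penicillin G controls. After 24 h, MIC taken as lowest concentration giving complete growth inhibition. Triplicate.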

Streptococcus mutans [2] = assay: Antibacterial activity against Streptococcus mutans ATCC 25175 after 24 hrs; settings: ATCC 25175, 24 h
Method in brief: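 S. mutans grown aerobically at 37 °C in Todd-Hewitt broth with 0.001% hemin and 0.0001% vitamin K. Overnight culture diluted to OD660 0.2 and mixed 1:1 with serial compound dilutions (80 to 5 μM). Vehicle-only and penicillin G controls included. MIC = lowest concentration with complete growth inhibition after 24 h. Triplicate.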

Porphyromonas gingivalis [3] = assay: Bactericidal activity against Porphyromonas gingivalis ATCC 33277 after 24 hrs; settings: ATCC 33277, 24 h
Method in brief: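 For MBC, P. gingivalis was run as in the anaerobic broth MIC set-up (THBHK, 37 °C, 24 h, 80 to 5 μM). 10 μL from wells without visible growth was spread on solid medium. MBC was read from these subcultures. Penicillin G served as reference. Triplicate.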

Streptococcus mutans [4] = assay: Bactericidal activity against Streptococcus mutans ATCC 25175 after 24 hrs; settings: ATCC 25175, 24 h
Method in brief: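 MBC for S. mutans was run after the aerobic 37 °C THBHK microdilution (80 to 5 μM, 24 h). 10 μL aliquots from wells lacking visible growth were plated on solid medium to find the minimal bactericidal concentration. Penicillin G served as reference. Triplicate.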

Candida albicans = assay: Antifungal activity against Candida albicans ATCC 28366 assessed as growth inhibition at 80 uM after 24 hrs
Method in brief: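 C. albicans cultured aerobically at 37 °C in yeast nitrogen base with 0.5% glucose. Overnight culture diluted to OD660 0.2 and added 1:1 to compound dilutions, top level 80 μM. Vehicle-only and nystatin controls included. Growth inhibition scored after 24 h. Triplicate.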

SMILES | MIC (Porphyromonas gingivalis [1]) [µM] | MIC (Streptococcus mutans [2]) [µM] | MBC (Porphyromonas gingivalis [3]) [µM] | MBC (Streptococcus mutans [4]) [µM] | growth inhibition (GI) (Candida albicans)
Cc1c(C(=O)O)c(O)cc2oc3cc(O)cc(CO)c3c12 | > 80 | > 80 | > 80 | > 80 | inactive
CC1(C)S[C@@H]2[C@H](NC(=O)Cc3ccccc3)C(=O)N2[C@H]1C(=O)O [PENICILLIN G] | 0.29 (≈ 0.097 µg/mL) | 0.15 (≈ 0.0502 µg/mL) | 2.3 (≈ 0.769 µg/mL) | 4.7 (≈ 1.57 µg/mL) | 
CCCCCc1cc(O)cc(O)c1Oc1cc(OC)cc2c1C(=O)OC2(CCCC)OC (centres undefined) | 80 (≈ 35.6 µg/mL) | 80 (≈ 35.6 µg/mL) | 80 (≈ 35.6 µg/mL) | 80 (≈ 35.6 µg/mL) | inactive
CCCCCc1cc(O)cc(O)c1Oc1cc(OC)cc(C(=O)CCCC)c1C(=O)OC | 80 (≈ 35.6 µg/mL) | 80 (≈ 35.6 µg/mL) | 80 (≈ 35.6 µg/mL) | > 80 | inactive
Cc1c(C(=O)O)c(O)cc2oc3cc(O)cc(C(=O)O)c3c12 | > 80 | > 80 | > 80 | > 80 | inactive
CCCCCc1cc(O)cc(O)c1Oc1cc(OC)cc2c1C(=O)OC2(O)CCCC (centres undefined) [SAKISACAULON A] | > 80 | 80 (≈ 34.4 µg/mL) | > 80 | 80 (≈ 34.4 µg/mL) | inactive
CCCCCc1c2c(cc(O)c1C(=O)O)OC(=O)c1c(cc(OC)cc1C(=O)CCCC)O2 [LOBARIC ACID] | 80 (≈ 36.5 µg/mL) | 20 (≈ 9.13 µg/mL) | 80 (≈ 36.5 µg/mL) | 80 (≈ 36.5 µg/mL) | inactive
Cc1cc(O)cc2oc3cc(O)cc(CO)c3c12 | > 80 | > 80 | > 80 | > 80 | inactive
CCCCCc1c(Oc2cc(OC)cc(C(=O)CCCC)c2C(=O)OC)c(O)cc(O)c1C(=O)O | 40 (≈ 19.5 µg/mL) | 80 (≈ 39.1 µg/mL) | 40 (≈ 19.5 µg/mL) | > 80 | inactive
COC(=O)c1c(C)cc(O)c(C)c1O [ATRARIC ACID] | > 80 | > 80 | > 80 | > 80 | inactive
CCC/C=C1\OC(=O)c2c(Oc3c(O)cc(O)cc3CCCCC)cc(OC)cc21 | 20 (≈ 8.25 µg/mL) | 10 (≈ 4.12 µg/mL) | 20 (≈ 8.25 µg/mL) | 20 (≈ 8.25 µg/mL) | inactive
CCCCCc1c(Oc2cc(OC)cc3c2C(=O)OC3(CCCC)OC)c(O)cc(O)c1C(=O)O (centres undefined) | 80 (≈ 39.1 µg/mL) | 80 (≈ 39.1 µg/mL) | 80 (≈ 39.1 µg/mL) | 80 (≈ 39.1 µg/mL) | inactive
COC(=O)c1c(C)cc(O)c(C=O)c1O [METHYL HAEMATOMMATE] | > 80 | > 80 | > 80 | > 80 | inactive
